Assay results from ChEMBL document CHEMBL5329218, “Novel styryl-thiazole hybrids as potential anti-Alzheimer's agents” (RSC Med Chem, 2023).
Activity calls are given as the source filed them. The rule behind the calls is not given here.

Key:
SH-SY5Y [1] = experiment: Neuroprotective activity against amyloid beta 1-42-treated human SH-SY5Y cells assessed as decrease in beta-secretase activity measured per mg protein incubated for 30 mins by microplate reader analysis (reference value: 54.35 +/- 4.34 RFU); format: functional; conditions: 0.5 h
Acetylcholinesterase = Acetylcholinesterase (Homo sapiens, UniProt P22303); experiment: Inhibition of AChE (unknown origin) using acetylthiocholine iodide as substrate prewarmed for 10 mins followed by substrate addition measured after 15 mins by DTNB assay
Chain of Acetylcholinesterase (P22303 whole entry): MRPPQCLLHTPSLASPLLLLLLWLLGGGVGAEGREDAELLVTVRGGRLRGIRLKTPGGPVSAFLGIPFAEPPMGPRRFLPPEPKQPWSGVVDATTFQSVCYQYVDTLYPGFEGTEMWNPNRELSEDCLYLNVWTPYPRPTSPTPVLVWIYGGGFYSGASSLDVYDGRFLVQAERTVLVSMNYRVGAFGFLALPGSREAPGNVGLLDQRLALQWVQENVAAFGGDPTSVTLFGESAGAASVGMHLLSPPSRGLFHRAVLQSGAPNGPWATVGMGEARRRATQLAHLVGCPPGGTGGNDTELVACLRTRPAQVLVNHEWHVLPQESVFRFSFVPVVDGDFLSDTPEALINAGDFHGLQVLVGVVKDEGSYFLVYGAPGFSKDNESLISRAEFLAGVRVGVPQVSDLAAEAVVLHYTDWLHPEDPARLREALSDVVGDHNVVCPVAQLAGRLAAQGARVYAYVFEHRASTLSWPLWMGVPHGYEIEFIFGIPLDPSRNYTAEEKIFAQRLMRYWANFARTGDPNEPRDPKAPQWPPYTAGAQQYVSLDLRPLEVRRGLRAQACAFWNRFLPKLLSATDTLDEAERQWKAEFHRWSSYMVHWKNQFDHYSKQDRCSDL
Procedure, shortened: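 Purified AChE at 0.005 unit per well in 50 mM Na2HPO4, pH 7.7. Test compound at 0.5 mM per well, read at 405 nm, then preincubated 10 min at 37 °C. Started with acetylthiocholine iodide and DTNB (each 0.5 mM per well). Absorbance at 405 nm after 15 min at 37 °C. Eserine reference, triplicate; % inhibition versus control, IC50 by kinetics fitting.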

[2] = Genotoxicity in human SH-SY5Y cells assessed as mean nuclear abnormalities measured per 1000 cells at 100 ug/ml incubated for 24 hrs by Hoechst 33258 staining based fluorescent microscopy (reference value: 0.016 +/- 0.007); format: toxicity, cell-based; conditions: dose 100 µg/ml
[3] = Genotoxicity in human SH-SY5Y cells assessed as nuclear abnormalities by measuring total lobbed nucleus at 100 ug/ml incubated for 24 hrs by Hoechst 33258 staining based fluorescent microscopy (reference value: 5); format: toxicity, cell-based; conditions: dose 100 µg/ml
SH-SY5Y [4] = experiment: Neuroprotective activity against amyloid beta 1-42-treated human SH-SY5Y cells assessed as increase in cell viability at 50 ug/ml incubated for 24 hrs by MTT assay relative to control; conditions: dose 50 µg/ml
SH-SY5Y [5] = experiment: Neuroprotective activity against amyloid beta 1-42-treated human SH-SY5Y cells assessed as decrease in AChE activity incubated for 30 mins by microplate reader analysis (reference value: 459.6 +/- 32.152 mU/ml); format: functional; conditions: dose 0.5 mM
[6] = Genotoxicity in human SH-SY5Y cells assessed as nuclear abnormalities by measuring total micronucleus at 100 ug/ml incubated for 24 hrs by Hoechst 33258 staining based fluorescent microscopy (reference value: 6); format: toxicity, cell-based; conditions: dose 100 µg/ml
Beta-secretase 1 = Beta-secretase 1 (Homo sapiens, UniProt P56817); experiment: Inhibition of BACE1 (unknown origin) expressed in baculovirus expression system using Rh-EVNLDAEFKQuencher peptide substrate incubated for 90 mins by FRET assay
Chain of Beta-secretase 1 (P56817 whole entry): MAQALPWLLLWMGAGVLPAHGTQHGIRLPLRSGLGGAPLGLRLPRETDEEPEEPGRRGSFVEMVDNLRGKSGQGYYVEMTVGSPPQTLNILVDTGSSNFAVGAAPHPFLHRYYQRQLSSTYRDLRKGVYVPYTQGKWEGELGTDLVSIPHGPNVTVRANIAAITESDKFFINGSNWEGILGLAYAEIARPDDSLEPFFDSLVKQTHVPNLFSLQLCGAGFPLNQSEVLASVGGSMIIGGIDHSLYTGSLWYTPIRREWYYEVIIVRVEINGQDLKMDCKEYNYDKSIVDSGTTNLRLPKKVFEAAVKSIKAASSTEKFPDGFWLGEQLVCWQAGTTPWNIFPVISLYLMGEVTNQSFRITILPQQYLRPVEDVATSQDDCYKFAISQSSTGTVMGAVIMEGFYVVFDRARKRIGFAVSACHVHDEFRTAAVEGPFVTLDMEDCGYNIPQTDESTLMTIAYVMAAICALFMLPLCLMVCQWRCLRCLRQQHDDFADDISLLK

SH-SY5Y [7] = experiment: Neuroprotective activity against amyloid beta 1-42-treated human SH-SY5Y cells assessed as reduction in beta amyloid aggregation by Congo Red dye based analysis relative to control; format: functional; set-up: scale not given: the % may be the effect or the level left
Procedure, shortened: (§1)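 SH-SY5Y differentiated with RA then BDNF. Aβ1-42 pre-fibrillized at 20 µM in medium for 24 h, then 20 µM added with compounds for 24 h. Cells fixed in 4% paraformaldehyde at 4 °C for 30 min. Stained with 1 µM Congo red for 1 h in the dark, washed with PBS, dye extracted into DMSO, absorbance at 497 nm.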

[8] = Genotoxicity in human SH-SY5Y cells assessed as nuclear abnormalities by measuring total notched mutations at 100 ug/ml incubated for 24 hrs by Hoechst 33258 staining based fluorescent microscopy (reference value: 5); format: toxicity, cell-based; conditions: dose 100 µg/ml
SH-SY5Y [9] = experiment: Antialzheimer activity against RA/BDNF-treated human SH-SY5Y cells assessed as cell viability at 12.5 to 100 ug/ml incubated for 24 hrs by MTT assay; format: functional, cell-based; conditions: dose 12.5-100 µg/ml
Procedure, shortened: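 SH-SY5Y grown in DMEM:F12 with 10% FBS at 37 °C, 5% CO2. Differentiated with 10 µM retinoic acid to day 8 (3% FBS medium refreshed every 2 days), then 25 nM BDNF for 5 days. Compound exposure, then MTT for 3 h at 37 °C. Formazan dissolved in DMSO, absorbance at 570 nm. 1.0% Triton X-100 as control.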

SH-SY5Y [10] = experiment: Neuroprotective activity against amyloid beta 1-42-treated human SH-SY5Y cells assessed as increase in cell viability at 25 ug/ml incubated for 24 hrs by MTT assay relative to control; conditions: dose 25 µg/ml
SH-SY5Y [11] = experiment: Neuroprotective activity against amyloid beta 1-42-treated human SH-SY5Y cells assessed as reduction in beta amyloid aggregation by Congo Red dye based analysis; format: functional, cell-based; procedure, shortened: as §1

SMILES | Activity (SH-SY5Y [1]) [RFU] | IC50 (Acetylcholinesterase) [µM] | Activity [2] | Activity [3] | Activity (SH-SY5Y [4]) [%] | Activity (SH-SY5Y [5]) [mU/ml] | Activity [6] | IC50 (Beta-secretase 1) [µM] | Activity (SH-SY5Y [7]) [%] | Activity [8] | Activity (SH-SY5Y [9]) | Activity (SH-SY5Y [10]) [%] | Activity (SH-SY5Y [11])
COc1ccc(/C=C/c2nc(-c3ccc(OC)cc3)cs2)cc1 | 14.13 | 197 | 0.017 | 6 | ~34 | 397.6 | 6 | 78.2 | >80 | 5 | Active | – | –
Brc1ccc(-c2csc(/C=C/c3ccccc3)n2)cc1 | 17.41 | 229 | 0.017 | 5 | – | 375.6 | 4 | 44.4 | – | 9 | Active | ~30 | Active
